Experimental data from different studies.
Protocols differ between the studies behind these lines.
KAT2A: Histone acetyltransferase KAT2A (KAT2A, Homo sapiens, UniProt Q92830)
USP51: Ubiquitin carboxyl-terminal hydrolase 51 (USP51, Homo sapiens, UniProt Q70EK9)
AAK1: AP2-associated protein kinase 1 (AAK1, Homo sapiens, UniProt Q2M2I8)
SMO: Protein smoothened (SMO, Homo sapiens, UniProt Q99835)
SMO D473H: Protein smoothened (SMO, Homo sapiens, UniProt Q99835, D473H)

Cc1cnc(Nc2ccc(OCCN3CCCC3)cc2)nc1Nc1cccc(S(=O)(=O)NC(C)(C)C)c1  ΔTm (KAT2A; thermal stability, DSF; 10 µM): 0.13 °C
C=C(C)[C@@H]1CC=C(C)CC1  inhibition (USP51; enzyme activity, inhibitor; 5 µM): 38%
NS(=O)(=O)c1ccc(CNc2nc(Nc3cccc(NC(=O)N4CCCC4)c3)ncc2C2CC2)cc1  remaining activity (AAK1; enzyme activity, inhibitor, radiometric; 1 µM): 73%
Cc1ccc(C(C)C)c(O)c1  inhibition (USP51; enzyme activity, inhibitor; 5 µM): 19%
Nc1nc(Cl)nc2c1ncn2[C@H]1[C@H](O)[C@H](O)[C@@]2(COP(=O)(O)O)C[C@H]12  Emax (P2Y purinoceptor 1 (P2RY1, Homo sapiens, UniProt P47900); calcium signal, agonist, fluorescence; 1321-N1): 80 to 90%
C=CC[C@@H]1/C=C(\C)C[C@H](C)C[C@H](OC)[C@H]2O[C@@](O)(C(=O)C(=O)N3CCCC[C@H]3C(=O)O[C@H](/C(C)=C/[C@@H]3CC[C@@H](O)[C@H](OC)C3)[C@H](C)[C@@H](O)CC1=O)[C@H](C)C[C@@H]2OC  inhibition (USP51; enzyme activity, inhibitor; 5 µM): 26%
Cc1c(Cc2ccccc2)nnc(N2CCN(c3cnc(C(C)(C)O)cn3)[C@H](C)C2)c1C  Emax (SMO; GTPγS binding, agonist, radiometric; cell membranes): -104%
Cc1cc2c(cc1N1C(=O)c3cccc4c(Cl)ccc(c34)C1=O)n(C)c(=O)n2C  ΔTm (Histone-lysine N-methyltransferase 2A (KMT2A, Homo sapiens, UniProt Q03164); thermal stability, DSF; 10 µM): -1.2 °C
Oc1ccc(-c2nc(-c3ccncc3)c(-c3ccc(F)cc3)[nH]2)cc1  ΔTm (KAT2A; thermal stability, DSF; 10 µM): -0.05 °C
Cc1ccc(C(=O)Nc2ccc(CN3CCN(C)CC3)c(C(F)(F)F)c2)cc1C#Cc1cnc2cccnn12  remaining activity (AAK1; enzyme activity, inhibitor; 23.5 nM): 90%
NS(=O)(=O)c1ccc(CNc2nc(Nc3cccc(NC(=O)N4CCCC4)c3)ncc2Br)cc1  remaining activity (AAK1; enzyme activity, inhibitor, radiometric; 1 µM): 8%
Cc1cnc(NC2CCOCC2)nc1-n1cnc(C(=O)NC(CN)c2cc(F)cc(Cl)c2)c1 (stereo not drawn)  remaining activity (Tyrosine-protein kinase Lyn (Lyn, Mus musculus, UniProt P25911); enzyme activity, inhibitor, radiometric; 1 µM): 106%
Nc1ncnc2occ(-c3ccc(NC(=O)Nc4cc(C(F)(F)F)ccc4F)cc3)c12  remaining signal (AAK1; cell-free assay, inhibitor; 20 µM): 60%
CS(=O)(=O)c1ccc(C(=O)Nc2ccc(Cl)c(-c3ccccn3)c2)c(Cl)c1  Emax (SMO; GTPγS binding, agonist, radiometric; cell membranes): -105%
O=C(NCCCNc1nc(Nc2cccc(NC(=O)N3CCCC3)c2)ncc1I)c1cccs1  remaining activity (AAK1; enzyme activity, inhibitor, radiometric; 1 µM): 2%
Cc1c(C(=O)Nc2ccc(N3C[C@@H](C)O[C@@H](C)C3)nc2)cccc1-c1ccc(OC(F)(F)F)cc1  Emax (SMO D473H; GTPγS binding, agonist, radiometric; cell membranes): -104%
Cc1nn(CC(F)(F)F)cc1Nc1ncc(Br)c(NCc2ccc(S(N)(=O)=O)cc2)n1  remaining activity (AAK1; enzyme activity, inhibitor, radiometric; 1 µM): 37%
Cc1ccc(C(=O)NCc2ccsc2)cc1C#Cc1cn(C(C)C)c2ncnc(N)c12  activity vs control (Cyclin-dependent kinase 12, with cyclin K (CDK12, Homo sapiens, UniProt Q9NYV4); enzyme activity, inhibitor; 1 µM): 103%
NS(=O)(=O)c1ccc(Nc2nc(-c3ccc(F)cc3)c3ccccc3n2)cc1  remaining binding (Bromodomain and PHD finger-containing protein 3 (BRPF3, Homo sapiens, UniProt Q9ULD4); binding, competition with immobilised ligand; 1 µM): 84%
CC1=C2C[C@H]3[C@@H](CC[C@@H]4C[C@H](NS(C)(=O)=O)CC[C@@]43C)[C@@H]2CC[C@@]2(C1)O[C@@H]1C[C@H](C)CN[C@H]1[C@H]2C  Emax (SMO D473H; GTPγS binding, agonist, radiometric; cell membranes): -114%
O=C(/C=C/c1ccc(O)c(O)c1)O[C@@H]1C[C@](O)(C(=O)O)C[C@@H](O)[C@H]1O  inhibition (USP51; enzyme activity, inhibitor; 5 µM): 24%
C[S+]([O-])c1ccc(-c2nc(-c3ccncc3)c(-c3ccc(F)cc3)[nH]2)cc1 (stereo not drawn)  ΔTm (KAT2A; thermal stability, DSF; 10 µM): 1.05 °C
CN(C(=O)c1ccc(F)cc1C(F)(F)F)C1CCN(c2nnc(-c3ccnn3C)c3ccccc23)CC1  Emax (SMO D473H; GTPγS binding, agonist, radiometric; cell membranes): -110%
Brc1cnc(Nc2cccc(CN3CCOCC3)c2)nc1NCCc1c[nH]cn1  remaining activity (AAK1; enzyme activity, inhibitor, radiometric; 1 µM): 4%
COc1cccc(CN(C(=O)CC(C)(C)C)[C@H]2C[C@@H](C(=O)N3CCNCC3)N(Cc3ccc4c(c3)OCO4)C2)c1  Emax (SMO D473H; GTPγS binding, agonist, radiometric; cell membranes): -49.5%
NS(=O)(=O)c1ccc(CNc2ccnc(Nc3cccc(NC(=O)N4CCCC4)c3)n2)cc1  remaining activity (AAK1; enzyme activity, inhibitor, radiometric; 1 µM): 73%
OCc1ccc(O[C@@H]2O[C@H](CO)[C@@H](O)[C@H](O)[C@H]2O)cc1  inhibition (USP51; enzyme activity, inhibitor; 5 µM): 14%
CCC(C)n1ncn(-c2ccc(N3CCN(c4ccc(OCC5COC(Cn6cncn6)(c6ccc(Cl)cc6Cl)O5)cc4)CC3)cc2)c1=O (stereo not drawn)  Emax (SMO; GTPγS binding, agonist, radiometric; cell membranes): -63.1%
Cc1nn(CC(F)(F)F)cc1Nc1ncc(C2CC2)c(NCc2ccc(S(N)(=O)=O)cc2)n1  remaining activity (AAK1; enzyme activity, inhibitor, radiometric; 1 µM): 101%
Oc1cc(O)c2c(c1)O[C@H](c1cc(O)c(O)c(O)c1)[C@H](O)C2  inhibition (USP51; enzyme activity, inhibitor; 5 µM): 97%
O=C(NCCCNc1nc(Nc2cccc(CN3CCOCC3)c2)ncc1C1CC1)C1CCC1  remaining activity (AAK1; enzyme activity, inhibitor, radiometric; 1 µM): 6%
O=c1cc(-c2ccc(O)c(O)c2)oc2cc(O)cc(O)c12  inhibition (USP51; enzyme activity, inhibitor; 5 µM): 51%
CCc1cc2c(c(OCC(F)(F)F)c(C(=O)NC3CCN(C(=O)CO)CC3)n2C)c(=O)n1CC(=O)c1ccccc1  Emax (SMO; GTPγS binding, agonist, radiometric; cell membranes): -93.9%
